Test results as given in ChEMBL document CHEMBL1909587, “Design, synthesis and biological study of novel pyrido[2,3-d]pyrimidine as anti-proliferative CDK2 inhibitors” (Eur J Med Chem, 2011).
pIC50: −log10 of the molar value.

How the values were obtained:
SNU-638 = assay: Growth inhibition of human SNU638 cells after 2 days by SRB assay; assay type: functional; settings: SNU-638, 48 h
Summary of the method: (§1)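 Cells kept in RPMI 1640 with 10% FBS at 37 °C, 5% CO2; 1000 cells/well plated, compounds added next day at various concentrations for two days. Fixed with 4% formalin, stained with 0.1% sulforhodamine B, dye eluted in 0.1 M Tris/HCl pH 8.0, absorbance at 520 nm. Triplicate, averaged; 0% = treatment-time absorbance, 100% = untreated two-day growth; GI50 = 50% growth inhibition.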

[1] = biological target: Cyclin-dependent kinase 2/cyclin A (Homo sapiens, UniProt P24941); assay: Inhibition of CDK2/cyclin A expressed in baculovirus infected insect Sf21 cells using [gamma-P32]ATP and histone H1 as substrate after 10 mins by radiometric assay
A-431 = assay: Growth inhibition of human A431 cells after 2 days by SRB assay; assay type: functional; settings: A-431, 48 h; summary of the method: as §1
HCT116 (Homo sapiens) = assay: Growth inhibition of human HCT116 cells after 2 days by SRB assay; settings: HCT116, 48 h
[2] = biological target: Epidermal growth factor receptor (Homo sapiens, UniProt P00533); assay: Inhibition of human EGFR
Summary of the method: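 Kinase activity measured with the C-terminal human EGFR tyrosine kinase domain; IC50 taken as the inhibitor concentration giving 50% inhibition.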

[3] = Inhibition of CDK4/cyclin D expressed in baculovirus infected insect Sf21 cells using [gamma-P32]ATP and histone H1 as substrate after 10 mins by radiometric assay
Summary of the method: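 20 µL reactions in 50 mM Tris-HCl with 10 µM ATP, 0.2 µCi [γ-32P]ATP, 10 mM MgCl2, 5 mM DTT, 4 µg histone H1 substrate; 10 min with inhibitor, stopped with 30% phosphoric acid. Spotted on P81 paper, washed five times in 10 mM Tris-HCl pH 8.0/0.1 M NaCl, radioactivity imaged; IC50 = concentration giving 50% inhibition.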

Epidermal growth factor receptor, sequence (P00533 whole entry, the tested form may be a part): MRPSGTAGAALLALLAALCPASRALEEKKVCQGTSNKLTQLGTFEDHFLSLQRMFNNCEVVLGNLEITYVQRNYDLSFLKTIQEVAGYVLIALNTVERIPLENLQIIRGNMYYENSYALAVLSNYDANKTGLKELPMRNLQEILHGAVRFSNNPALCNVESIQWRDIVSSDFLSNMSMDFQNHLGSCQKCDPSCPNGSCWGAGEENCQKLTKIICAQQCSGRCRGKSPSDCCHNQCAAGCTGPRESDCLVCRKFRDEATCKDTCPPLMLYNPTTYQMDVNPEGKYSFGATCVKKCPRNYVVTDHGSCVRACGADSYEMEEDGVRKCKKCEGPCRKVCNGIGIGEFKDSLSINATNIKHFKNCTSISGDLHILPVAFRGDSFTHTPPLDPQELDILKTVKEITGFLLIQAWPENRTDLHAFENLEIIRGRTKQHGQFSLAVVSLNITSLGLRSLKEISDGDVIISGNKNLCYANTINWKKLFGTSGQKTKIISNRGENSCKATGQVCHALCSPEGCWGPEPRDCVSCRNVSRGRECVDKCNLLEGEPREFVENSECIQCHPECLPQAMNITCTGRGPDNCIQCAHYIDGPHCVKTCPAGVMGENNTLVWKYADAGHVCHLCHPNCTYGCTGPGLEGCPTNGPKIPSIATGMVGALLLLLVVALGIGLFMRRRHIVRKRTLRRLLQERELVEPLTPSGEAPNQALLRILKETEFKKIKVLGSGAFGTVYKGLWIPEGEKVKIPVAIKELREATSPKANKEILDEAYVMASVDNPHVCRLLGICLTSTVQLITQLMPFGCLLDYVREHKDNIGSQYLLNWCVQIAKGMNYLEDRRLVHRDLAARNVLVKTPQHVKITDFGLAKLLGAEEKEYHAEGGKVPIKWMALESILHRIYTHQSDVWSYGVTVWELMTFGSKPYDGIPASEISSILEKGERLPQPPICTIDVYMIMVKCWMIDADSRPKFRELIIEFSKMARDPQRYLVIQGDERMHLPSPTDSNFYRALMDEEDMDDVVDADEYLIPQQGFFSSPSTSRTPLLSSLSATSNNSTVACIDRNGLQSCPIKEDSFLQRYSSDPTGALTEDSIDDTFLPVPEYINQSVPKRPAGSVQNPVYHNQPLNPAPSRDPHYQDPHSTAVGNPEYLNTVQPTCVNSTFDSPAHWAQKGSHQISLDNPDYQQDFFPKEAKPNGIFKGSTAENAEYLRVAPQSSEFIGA

Work on N#Cc1cc2c(N)ncnc2nc1NCCO yielded a GI50 (SNU-638) of 20.8 µM, a pIC50 [1] of 4.53 and a GI50 (A-431) of 26.6 µM. For the same compound, the GI50 (HCT116 (Homo sapiens)) was 4.5 µM, the pIC50 [2] was 4.03 and the pIC50 [3] was less than 3.70.

Cc1c(C#N)c(NCCO)nc2ncnc(N)c12 gave a GI50 (SNU-638) of 2.58 µM, a pIC50 [1] of 4.53 and a GI50 (A-431) of 5.06 µM. The GI50 (HCT116 (Homo sapiens)) was 4.1 µM, the pIC50 [2] was less than 4.00 and the pIC50 [3] was 4.44.

Work on N#Cc1cc2c(N)ncnc2nc1Nc1ccc(S(N)(=O)=O)cc1 yielded a GI50 (SNU-638) of 7.57 µM, a pIC50 [1] of 6.52 and a GI50 (A-431) of 7.8 µM. For the same compound, the GI50 (HCT116 (Homo sapiens)) was 19.3 µM, the pIC50 [2] was less than 4.00 and the pIC50 [3] was 4.89.

In the case of Cc1c(C#N)c(Nc2ccc(S(N)(=O)=O)cc2)nc2ncnc(N)c12, the GI50 (SNU-638) was 6.2 µM, the pIC50 [1] was 5.00 and the GI50 (A-431) was 2.94 µM. It also gave a GI50 (HCT116 (Homo sapiens)) of 16.6 µM, a pIC50 [2] of less than 4.00 and a pIC50 [3] of 4.80.

In the case of Nc1scc2c1c(NCCO)nc1ncnc(N)c12, the GI50 (SNU-638) was 18.3 µM, the pIC50 [1] was 6.30 and the GI50 (A-431) was 54.3 µM. For the same compound, the GI50 (HCT116 (Homo sapiens)) was 6.46 µM, the pIC50 [2] was less than 4.00 and the pIC50 [3] was 4.54.

With Nc1scc2c1c(Nc1ccc(S(N)(=O)=O)cc1)nc1ncnc(N)c12 the GI50 (SNU-638) was 2.56 µM, the pIC50 [1] was 4.44 and the GI50 (A-431) was 3.94 µM. For the same compound, the GI50 (HCT116 (Homo sapiens)) was 8.89 µM, the pIC50 [2] was 4.53 and the pIC50 [3] was less than 3.92.

Compound N#Cc1cc2c(N)nc(NCCO)nc2nc1NCCO has a GI50 (SNU-638) of 7.95 µM, a pIC50 [1] of 5.20 and a GI50 (A-431) of 6.25 µM. For the same compound, the GI50 (HCT116 (Homo sapiens)) was 10.9 µM, the pIC50 [2] was less than 4.00 and the pIC50 [3] was 4.55.

With Cc1c(C#N)c(NCCO)nc2nc(NCCO)nc(N)c12 the GI50 (SNU-638) was 18.2 µM, the pIC50 [1] was 5.42 and the GI50 (A-431) was 31.9 µM. For the same compound, the GI50 (HCT116 (Homo sapiens)) was 20.1 µM, the pIC50 [2] was 4.32 and the pIC50 [3] was 5.00.

Work on N#Cc1cc2c(N)nc(NCCO)nc2nc1Nc1ccc(S(N)(=O)=O)cc1 yielded a GI50 (SNU-638) of 35.8 µM, a pIC50 [1] of 6.05 and a GI50 (A-431) of 36.3 µM. The GI50 (HCT116 (Homo sapiens)) was 48.2 µM, the pIC50 [2] was less than 4.00 and the pIC50 [3] was 3.92.

Cc1c(C#N)c(Nc2ccc(S(N)(=O)=O)cc2)nc2nc(NCCO)nc(N)c12 gave a GI50 (SNU-638) of 17.1 µM, a pIC50 [1] of 5.51 and a GI50 (A-431) greater than 100 µM. For the same compound, the GI50 (HCT116 (Homo sapiens)) was 38.2 µM, the pIC50 [2] was less than 4.00 and the pIC50 [3] was 4.02.

Nc1scc2c1c(NCCO)nc1nc(NCCO)nc(N)c12 gave a GI50 (SNU-638) of 2.57 µM, a pIC50 [1] of 7.05 and a GI50 (A-431) of 4.6 µM. It also gave a GI50 (HCT116 (Homo sapiens)) of 11.4 µM, a pIC50 [2] of 4.18 and a pIC50 [3] of less than 4.32.

Nc1scc2c1c(Nc1ccc(S(N)(=O)=O)cc1)nc1nc(NCCO)nc(N)c12 gave a GI50 (SNU-638) of 26.1 µM, a pIC50 [1] of 5.09 and a GI50 (A-431) of 21.9 µM. It also gave a GI50 (HCT116 (Homo sapiens)) of 47.7 µM, a pIC50 [2] of less than 4.00 and a pIC50 [3] of 4.36.

COc1cccc2c1C(=O)c1c(O)c3c(c(O)c1C2=O)C[C@@](O)(C(=O)CO)C[C@@H]3O[C@H]1C[C@H](N)[C@H](O)[C@H](C)O1 [DOXORUBICIN] gave a GI50 (A-431) of 0.18 µM and a GI50 (HCT116 (Homo sapiens)) of 0.13 µM.

For Cn1cnc2c(NCc3ccccc3)nc(NCCO)nc21 [OLOMOUCINE], the GI50 (SNU-638) was 16.6 µM, the GI50 (A-431) was 16.6 µM and the GI50 (HCT116 (Homo sapiens)) was 12.1 µM. For the same compound, the pIC50 [3] was 4.35.

Work on CC[C@H](CO)Nc1nc(NCc2ccccc2)c2ncn(C(C)C)c2n1 [SELICICLIB] yielded a pIC50 [3] of 4.82.
